Screening data (PubChem)
KDM4C inh: inhibitors of GASC-1 (KDM4C) histone demethylase, primary screen, biochemical, single concentration HTS; inhibition, % at 12.5 µM; Lysine-specific demethylase 4C (Homo sapiens), Q9H3R0; GST-KDM4C 2-372, H3K9me3 peptide, LANCE TR-FRET; AID 720574, 2013; 96,000 tested, 0.15% active;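 active means mean replicate inhibition above about 25%, with at least 55% of replicates also reaching it, limit read from the data, passing the limit was not always enough; inconclusive means only one of those two conditions met; inactive means neither condition met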
Target sequence (Q9H3R0 2-372 limits assumed): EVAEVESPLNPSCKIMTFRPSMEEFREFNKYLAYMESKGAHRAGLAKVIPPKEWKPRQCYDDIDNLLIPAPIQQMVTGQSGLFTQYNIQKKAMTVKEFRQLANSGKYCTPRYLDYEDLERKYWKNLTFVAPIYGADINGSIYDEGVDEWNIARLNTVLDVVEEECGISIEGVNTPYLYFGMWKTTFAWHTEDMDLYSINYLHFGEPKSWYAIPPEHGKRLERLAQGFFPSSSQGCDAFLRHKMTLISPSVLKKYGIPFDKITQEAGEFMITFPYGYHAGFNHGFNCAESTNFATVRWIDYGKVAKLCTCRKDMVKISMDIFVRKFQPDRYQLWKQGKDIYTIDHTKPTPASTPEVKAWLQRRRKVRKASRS
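Assay system: GST-GASC-1 enzyme fragment 2-372 | Amount: 10 nM enzyme | Medium: HEPES buffer, pH 7.5, plus ascorbate | Reagent: H3K9me3 peptide substrate, Fe(II), 2-oxoglutarate | Doses: Single-point compound screen | Incubation: 30 min demethylation and 1 h detection at room temperature | Measured by: LANCE TR-FRET, excitation 340 nm, emissions 618 and 671 nm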
T cruzi growth-1: T. cruzi intracellular proliferation inhibitors, primary screen, cell-based, beta-gal Tulahuen parasites, NIH3T3 host, luminescence; T. cruzi beta-gal in NIH3T3, GalScreen luminescence, 90 h; inhibition, % at 8.34 µM; 77,000 tested, 5.9% active; AID 624255, 2012;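 active means mean inhibition above about 93%, with at least 55% of replicates each passing it, limit read from the data, passing the limit was not always enough; inconclusive means only one of those two conditions holds; inactive means neither condition holds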
IDH1 mut inh: inhibitors of IDH1 R132H reductase, primary screen, biochemical, plate reader, single point | Isocitrate dehydrogenase [NADP] cytoplasmic (Homo sapiens), O75874 | diaphorase/resazurin fluorescence, 60 min | inhibition, % at 10 µM | 70,000 tested, 0.18% active; in the data active means inhibition above about 34%; inconclusive means no clear call, values can overlap the other calls; inactive means below about 11%
Target sequence (O75874 whole entry R132H): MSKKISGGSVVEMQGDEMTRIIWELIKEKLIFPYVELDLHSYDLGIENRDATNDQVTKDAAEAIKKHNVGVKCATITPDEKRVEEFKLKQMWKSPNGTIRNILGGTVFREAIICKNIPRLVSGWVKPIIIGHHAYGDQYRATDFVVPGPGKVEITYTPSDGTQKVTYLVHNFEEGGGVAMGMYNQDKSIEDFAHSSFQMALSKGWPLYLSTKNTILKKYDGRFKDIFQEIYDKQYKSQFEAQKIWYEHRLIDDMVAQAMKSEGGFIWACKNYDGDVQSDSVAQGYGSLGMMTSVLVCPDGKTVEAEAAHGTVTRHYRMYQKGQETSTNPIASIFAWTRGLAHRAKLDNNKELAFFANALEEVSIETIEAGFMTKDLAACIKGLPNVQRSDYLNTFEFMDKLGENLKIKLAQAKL
T cruzi growth-2: T. cruzi intracellular proliferation inhibitors, confirmation, cell-based, NIH3T3 host, beta-gal parasite, luminescence, cherry-pick | T. cruzi beta-gal in NIH3T3, GalScreen luminescence, 90 h | inhibition, % at 8.35 µM | shares compounds with T cruzi growth-1 | AID 651739, 2012 | 5,600 tested, 72% active;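 active means mean replicate inhibition above about 95% and at least 55% of replicates individually reaching it, limit read from the data; inconclusive means only one of the two criteria is met; inactive means neither criterion is met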
T cruzi growth-3: inhibitors of intracellular T. cruzi replication, confirmation, NIH3T3 host cells, beta-gal parasites, cherry-pick, set 2; shares compounds with T cruzi growth-1; inhibition, % at 2.09 µM; T. cruzi beta-gal in NIH3T3, GalScreen luminescence, 90 h; 5,600 tested, 21% active;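 active means mean inhibition above about 95%, with at least 55% of replicates also reaching it, limit read from the data; inconclusive means meets just one of the two conditions; inactive means meets neither condition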
3T3 cytotox: cytotoxicity in mouse NIH/3T3 fibroblasts, confirmation, cytotoxicity control for T. cruzi proliferation inhibitor project, cell-based, cherry-pick, single point. 5,600 tested, 14% active. cytotoxicity (signal decrease), % at 8.35 µM. NIH/3T3 viability, CellTiter-Glo ATP luminescence, 90 h. AID 651742, 2012. shares compounds with T cruzi growth-1;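 active means mean signal decrease across replicates above about 35% based on untreated-well scatter, with enough replicates individually passing, limit read from the data; inconclusive means no rule stated though some were filed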
NIH3T3 tox 2: NIH/3T3 fibroblast cytotoxicity, confirmation, cytotoxicity control, cell-based, cherry-pick, single point, set 2; shares compounds with T cruzi growth-1; NIH/3T3 viability, CellTiter-Glo ATP luminescence, 90 h; inhibition, % at 24.9 µM; 5,600 tested, 56% active; AID 651744, 2012;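 active means mean loss of cell viability signal at or above a set limit, and enough replicates individually reaching it; inconclusive means meets only the mean limit or only the replicate share; inactive means meets neither condition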
Of the large screens only hits and unclear results are named; the others gave an inactive call (follow-up assays come after a bar, where shown). This excerpt belongs to a sample that is enriched for hits.

C[C@H](CO)N1C[C@H](C)[C@@H](CN(C)Cc2ccc(-c3ccccc3)cc2)Oc2ccc(NC(=O)Nc3ccc(F)cc3)cc2C1=O	none
COCC(=O)Nc1ccc2c(c1)[C@H]1C[C@@H](CC(=O)NCc3ccc(-c4ccccc4)cc3)O[C@@H](CO)[C@H]1O2	none
C[C@H](CO)N1C[C@H](C)[C@H](CN(C)C(=O)Nc2ccccc2)Oc2ncc(C#Cc3ccc(C(F)(F)F)cc3)cc2C1=O	T cruzi growth-1 117 (no result: KDM4C inh) | T cruzi growth-2 108 | T cruzi growth-3 inconclusive | 3T3 cytotox inactive | NIH3T3 tox 2 105
C[C@H]1CN([C@@H](C)CO)S(=O)(=O)c2ccc(Br)cc2O[C@@H]1CN(C)S(=O)(=O)c1ccccc1	none (no result: T cruzi growth-1, IDH1 mut inh)
Cc1ccc2c(C)c(C(=O)Nc3sc4c(c3C(=O)NCc3ccco3)CCC4)oc2c1	none (no result: KDM4C inh, T cruzi growth-1)
C[C@@H]1CN([C@H](C)CO)C(=O)c2cc(NS(=O)(=O)c3ccc(Cl)cc3)ccc2O[C@@H](C)CCCCO[C@H]1CN(C)S(=O)(=O)c1cccs1	none (no result: IDH1 mut inh)
COc1ccc(NC(=O)Nc2ccc3c(c2)C(=O)N([C@@H](C)CO)C[C@@H](C)[C@H](CN(C)C(=O)C2CCCCC2)OCCCC[C@@H](C)O3)cc1	T cruzi growth-1 inconclusive (no result: IDH1 mut inh) | T cruzi growth-2 inconclusive | T cruzi growth-3 inactive | 3T3 cytotox inactive | NIH3T3 tox 2 inactive
COc1ccccc1S(=O)(=O)N(C)C[C@H]1Oc2cc(C#CCC(C)C)ccc2S(=O)(=O)N([C@@H](C)CO)C[C@@H]1C	T cruzi growth-1 inconclusive | T cruzi growth-2 inconclusive | T cruzi growth-3 114 | 3T3 cytotox inactive | NIH3T3 tox 2 98
CN1CCN(C(=O)c2cc3c(c(-c4cccc(C#CCC5CCCC5)c4)n2)[C@@H](CCO)N(S(=O)C(C)(C)C)C3)CC1 (stereo not given in full)	none (no result: KDM4C inh)
C[C@H](CO)N1C[C@H](C)[C@H](CN(C)C(=O)C2CCCCC2)OCCCC[C@H](C)Oc2ccc(NC(=O)Nc3cccc4ccccc34)cc2C1=O	T cruzi growth-1 121 | T cruzi growth-2 105 | T cruzi growth-3 inactive | 3T3 cytotox inactive | NIH3T3 tox 2 inactive
Cc1ccc(-n2c(SCC(=O)Nc3c(Cl)cccc3Cl)nnc2-c2ccncc2)cc1	none (no result: KDM4C inh, T cruzi growth-1)
COc1ccc(NC(=O)C(C)Oc2cc(C)c(Cl)c(C)c2)c([N+](=O)[O-])c1 (stereo not given)	none (no result: KDM4C inh, T cruzi growth-1)
COc1cccc(NC(=O)N(C)C[C@@H]2Oc3cc(C#Cc4ccncc4)ccc3S(=O)(=O)N([C@H](C)CO)C[C@@H]2C)c1	none
COc1c(O[C@@H]2O[C@H](CO[C@H]3OC[C@](O)(CO)[C@H]3O)[C@@H](O)[C@H](O)[C@H]2O)cc2occ(-c3ccc(O)cc3)c(=O)c2c1O	none (no result: KDM4C inh, T cruzi growth-1)
C/C=C/c1ccc2c(c1)O[C@H](CN(C)Cc1cncnc1)[C@@H](C)CN([C@@H](C)CO)S2(=O)=O	none (no result: T cruzi growth-1)
COc1cccc(C#Cc2cnc3c(c2)C(=O)N([C@H](C)CO)C[C@H](C)[C@H](CN(C)C)O3)c1	none
O=C(CSc1nnc(Nc2ccccc2)n1-c1ccccc1)Nc1ccc2c(c1)COC2=O	none (no result: KDM4C inh, T cruzi growth-1)
Cc1ccc(S(=O)(=O)N(C)C[C@H]2OCCCC[C@H](C)Oc3ccc(NC(=O)Nc4ccc(C(F)(F)F)cc4)cc3C(=O)N([C@@H](C)CO)C[C@H]2C)cc1	none (no result: T cruzi growth-1, IDH1 mut inh)
Cc1ccccc1S(=O)(=O)N1CCCCN2[C@H](CO)[C@@H](c3ccc(-c4ccccc4)cc3)[C@@H]2C1	T cruzi growth-1 101.6 (no result: KDM4C inh, IDH1 mut inh) | T cruzi growth-2 97.7 | T cruzi growth-3 inactive | 3T3 cytotox 35.6 | NIH3T3 tox 2 44.9
C[C@@H]1CCCCO[C@@H](CN(C)Cc2ccc3c(c2)OCO3)[C@H](C)CN([C@H](C)CO)C(=O)c2cc(NC(=O)Cc3ccccc3)ccc2O1	none (no result: IDH1 mut inh)
COc1cccc(S(=O)(=O)N2CCCCN3[C@H](CO)[C@@H](c4ccc(C#CC5CC5)cc4)[C@@H]3C2)c1	T cruzi growth-1 inconclusive (no result: IDH1 mut inh) | T cruzi growth-2 107 | T cruzi growth-3 100 | 3T3 cytotox inactive | NIH3T3 tox 2 inactive
CN(C)C(=O)c1cccc(-c2ccc([C@@H]3[C@@H](CO)N4CCCCN(S(C)(=O)=O)C[C@H]34)cc2)c1	none (no result: IDH1 mut inh)
Cc1ccc(-c2nnc3c4ccccc4c(C)nn23)cc1S(=O)(=O)N(C)CCO	none (no result: KDM4C inh, T cruzi growth-1)
C[C@H]1CN([C@@H](C)CO)S(=O)(=O)c2ccc(C#Cc3ccccc3F)cc2O[C@H]1CN(C)C(=O)Cc1ccccc1	T cruzi growth-1 125 | T cruzi growth-2 109 | T cruzi growth-3 inactive | 3T3 cytotox inactive | NIH3T3 tox 2 103
COc1cccc(-c2nnc(SCC(=O)Nc3cccc([N+](=O)[O-])c3)n2C)c1	none (no result: KDM4C inh, T cruzi growth-1)
C[C@H](CO)N1C[C@H](C)[C@H](CN(C)C(=O)Nc2ccccc2)Oc2ncc(C#CC3CCCC3)cc2C1=O	none (no result: IDH1 mut inh)
COc1ccc(S(=O)(=O)N(C)C[C@@H]2Oc3cc(-c4cccc(F)c4)ccc3S(=O)(=O)N([C@@H](C)CO)C[C@@H]2C)cc1	none (no result: T cruzi growth-1)
C[C@@H]1CCCCO[C@@H](CN(C)C(=O)C2CCCCC2)[C@H](C)CN([C@H](C)CO)C(=O)c2cc(NC(=O)Nc3cccc4ccccc34)ccc2O1	T cruzi growth-1 inconclusive | T cruzi growth-2 110 | T cruzi growth-3 105 | 3T3 cytotox inactive | NIH3T3 tox 2 inactive
O=C(CN1CCOCC1)N1CCCCN2[C@H](CO)[C@H](c3ccc(C#Cc4ccccc4)cc3)[C@@H]2C1	T cruzi growth-1 103.2 (no result: IDH1 mut inh) | T cruzi growth-2 105.6 | T cruzi growth-3 inactive | 3T3 cytotox 41.2 | NIH3T3 tox 2 66.7
O=P(O)(C1Cc2ccccc2C1)C(O)c1ccco1 (stereo not given)	none (no result: KDM4C inh, T cruzi growth-1)
COc1ccc(C#Cc2ccc3c(c2)O[C@H](CN(C)S(=O)(=O)c2ccccc2F)[C@H](C)CN([C@@H](C)CO)S3(=O)=O)cc1	none (no result: T cruzi growth-1)
COc1ccc(C#Cc2ccc3c(c2)[C@H]2[C@H](CCN2C(=O)C2CC2)[C@@H](CO)N3)cc1	T cruzi growth-1 116 (no result: IDH1 mut inh) | T cruzi growth-2 inactive | T cruzi growth-3 inactive | 3T3 cytotox inactive | NIH3T3 tox 2 inactive
